Here are results for five compounds from ChEMBL document CHEMBL1125605 (1991).

What all share (format): functional
The test system of test [1] is E6SM. As to the kind of experiment: Concentration required to inhibit HSV-1 (McIntyre) induced cytopathogenicity in E6SM cells by 50%. The note with it: Homo sapiens.
The subject of test [2] is E6SM. As to the kind of experiment: Concentration required to inhibit HSV-2(lyons) induced cytopathogenicity in E6SM cells by 50%. The note with it: Homo sapiens. (In general: Protection from cytopathic effect is a common read-out in antiviral testing.)
Test [3] has as its system HEL. As to the kind of experiment: Concentration required to inhibit TK-VZV (07-1) induced cytopathogenicity in HEL cells by 50%. The note with it: Homo sapiens.
For test [4], the system named is E6SM. As to the kind of experiment: Concentration required to inhibit TK-HSV-1 (B2006) induced cytopathogenicity in E6SM cells by 50%. The note with it: Homo sapiens.
The test system of test [5] is HEL. Nature of the test: Concentration required to inhibit CMV (Davis) induced cytopathogenicity in HEL cells by 50%. The note with it: Homo sapiens.
Test [6] has as its system HEL. Nature of the test: Concentration required to cause 50% reduction in HEL cell growth. The note with it: Homo sapiens; read-out: MIC. The method, boiled down:
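Cytotoxicity was measured as inhibition of growth of HEL human embryonic lung fibroblasts. The value is the compound concentration that reduced cell growth by 50%.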

Test [7] concerns E6SM. Nature of the test: Concentration required to inhibit HSV-2(G) induced cytopathogenicity in E6SM cells by 50%. The note with it: Homo sapiens.
The subject of test [8] is E6SM. Nature of the test: Concentration required to inhibit HSV-1 (KOS) induced cytopathogenicity in E6SM cells by 50%. The note with it: Homo sapiens.
The test system of test [9] is E6SM. As to the kind of experiment: Concentration required to inhibit HSV-2(196) induced cytopathogenicity in E6SM cells by 50%. The note with it: Homo sapiens.
The subject of test [10] is HEL. As to the kind of experiment: Concentration required to inhibit VZV (YS) induced cytopathogenicity in HEL cells by 50%. The note with it: Homo sapiens.
For test [11], the system named is HEL. As to the kind of experiment: Concentration required to inhibit VZV (oka) induced cytopathogenicity in HEL cells by 50%. The note with it: Homo sapiens.
The test system of test [12] is E6SM. Nature of the test: oncentration required to inhibit VV induced cytopathogenicity in E6SM cells by 50%. The note with it: Homo sapiens.
Test [13] deals with E6SM. Nature of the test: Concentration required to inhibit HSV-1 (F) induced cytopathogenicity in E6SM cells by 50%. The note with it: Homo sapiens.
The test system of test [14] is E6SM. As to the kind of experiment: Concentration required to inhibit TK-HSV-1 (VMW1837) induced cytopathogenicity in E6SM cells by 50%. The note with it: Homo sapiens.
Test [15] relates to HEL. Nature of the test: Concentration required to inhibit TK-VZV (YSR) induced cytopathogenicity in HEL cells by 50%. The note with it: Homo sapiens.
For test [16], the system named is E6SM. As to the kind of experiment: Concentration required to cause a microscopically detectable alteration of normal cell morphology in E6SM cells. The note with it: Homo sapiens; read-out: MIC. A digest of the protocol:
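Uninfected E6SM human embryonic skin-muscle fibroblasts were exposed to compound and examined under the microscope. The value is the minimum concentration that caused a detectable alteration of normal cell morphology.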

For test [17], the system named is HEL. As to the kind of experiment: Concentration required to inhibit CMV (AD-169) induced cytopathogenicity in HEL cells by 50%. The note with it: Homo sapiens.

Each structure is given as a SMILES string. In brackets after ≈: the same amount, converted by molar mass.

In the case of `O=c1[nH]c(=O)n([C@H]2C[C@H](O)[C@@H](CO)O2)cc1-c1ccc(Br)s1`, the MIC in the test with E6SM [1] is 0.02 mg/L (≈ 0.0514 µM); in the test with E6SM [2] it was 150 mg/L (≈ 385 µM); in the test on HEL [3], > 40 mg/L; in the test on E6SM [4], 150 mg/L (≈ 385 µM); with HEL [5] it was > 100 mg/L; against E6SM [7], 150 mg/L (≈ 385 µM). Further, the MIC was 0.03 mg/L (≈ 0.0771 µM) with E6SM [8]; > 200 mg/L with E6SM [9]; 0.03 mg/L (≈ 0.0771 µM) with HEL [10]; 0.03 mg/L (≈ 0.0771 µM) with HEL [11]; 70 mg/L (≈ 180 µM) against E6SM [12]; 0.07 mg/L (≈ 0.18 µM) against E6SM [13]. Moreover, the values for the MIC in the test on E6SM [14], with HEL [15] and with HEL [17] were 150 mg/L (≈ 385 µM), > 40 mg/L and > 100 mg/L, respectively. The CC50 (50% cell growth inhibitory concentration) with HEL [6] amounted to 155 mg/L (≈ 398 µM). Further, in the test on E6SM [16], the minimum cytotoxic concentration (morphology alteration) is > 400 µg/mL.
On to `O=c1[nH]c(=O)n([C@H]2C[C@H](O)[C@@H](CO)O2)cc1-c1cccs1`, for which the MIC against E6SM [1] came out at 0.1 mg/L (≈ 0.322 µM); in the test on E6SM [2], 100 mg/L (≈ 322 µM); against HEL [3] it was 180 mg/L (≈ 580 µM); against E6SM [4], 300 mg/L (≈ 967 µM); with HEL [5], 250 mg/L (≈ 806 µM); in the test with E6SM [7] it was 250 mg/L (≈ 806 µM). The MIC in the test on E6SM [8] was 0.45 mg/L (≈ 1.45 µM); against E6SM [9] it was 150 mg/L (≈ 483 µM); in the test with HEL [10], 41 mg/L (≈ 132 µM); with HEL [11] it was 18 mg/L (≈ 58 µM); against E6SM [12], > 400 mg/L; against E6SM [13], 0.2 mg/L (≈ 0.644 µM). For the same compound, the MIC in the test with E6SM [14] was 150 mg/L (≈ 483 µM); in the test on HEL [15] it was > 400 mg/L; against HEL [17] it was 250 mg/L (≈ 806 µM). The CC50 (50% cell growth inhibitory concentration) in the test on HEL [6] is > 200 mg/L. For the same compound, the minimum cytotoxic concentration (morphology alteration) with E6SM [16] is > 400 µg/mL.
As for `O=c1[nH]c(=O)n([C@@H]2C[C@H](O)[C@@H](CO)O2)cc1-c1cccs1`, the MIC against E6SM [2] is 100 mg/L (≈ 322 µM); against HEL [3], 85 mg/L (≈ 274 µM); against E6SM [4], > 200 mg/L; against E6SM [7], > 300 mg/L; against E6SM [8], > 200 mg/L; in the test on E6SM [9], 150 mg/L (≈ 483 µM). Also, the MIC against HEL [10] is > 100 mg/L; with HEL [11] it was 75 mg/L (≈ 242 µM); against E6SM [12], > 200 mg/L; with E6SM [14], 150 mg/L (≈ 483 µM); with HEL [15] it was 80 mg/L (≈ 258 µM); in the test with HEL [17], > 100 mg/L. Also, the CC50 (50% cell growth inhibitory concentration) in the test on HEL [6] worked out at 180 mg/L (≈ 580 µM). For the same compound, the minimum cytotoxic concentration (morphology alteration) in the test on E6SM [16] was > 400 µg/mL.
`O=c1[nH]c(=O)n([C@H]2C[C@H](O)[C@@H](CO)O2)cc1-c1ccc(Cl)s1`: the MIC in the test on E6SM [1] is 0.004 mg/L (≈ 0.0116 µM); in the test with E6SM [2], > 200 mg/L; against HEL [3], 35 mg/L (≈ 102 µM); in the test with E6SM [4], > 200 mg/L; with E6SM [7], > 200 mg/L; against E6SM [8], 0.02 mg/L (≈ 0.058 µM). The MIC against E6SM [9] is > 200 mg/L; in the test on HEL [10] it was 0.02 mg/L (≈ 0.058 µM); against HEL [11], 0.02 mg/L (≈ 0.058 µM); in the test on E6SM [12], > 200 mg/L; against E6SM [13], 0.04 mg/L (≈ 0.116 µM); against E6SM [14], > 200 mg/L. In addition, the values for the MIC in the test on HEL [15] and in the test with HEL [17] were 65 mg/L (≈ 189 µM) and > 40 mg/L, respectively. Besides, in the test with HEL [6], the CC50 (50% cell growth inhibitory concentration) was > 50 mg/L. For the same compound, the minimum cytotoxic concentration (morphology alteration) in the test with E6SM [16] is > 400 µg/mL.
On to `Nc1nc(=O)n([C@H]2C[C@H](O)[C@@H](CO)O2)cc1-c1cccs1`, for which the MIC is 0.07 mg/L (≈ 0.226 µM) with E6SM [1]; 20 mg/L (≈ 64.7 µM) against E6SM [2]; 8 mg/L (≈ 25.9 µM) against HEL [3]; > 100 mg/L against E6SM [4]; 40 mg/L (≈ 129 µM) in the test on HEL [5]; 45 mg/L (≈ 145 µM) with E6SM [7]. The MIC is 1.3 mg/L (≈ 4.2 µM) against E6SM [8]; 20 mg/L (≈ 64.7 µM) in the test on E6SM [9]; 4 mg/L (≈ 12.9 µM) against HEL [10]; 3 mg/L (≈ 9.7 µM) against HEL [11]; 20 mg/L (≈ 64.7 µM) against E6SM [12]; 0.4 mg/L (≈ 1.29 µM) against E6SM [13]. The MIC was > 100 mg/L in the test with E6SM [14], 30 mg/L (≈ 97 µM) against HEL [15] and 60 mg/L (≈ 194 µM) in the test on HEL [17]. For the same compound, the CC50 (50% cell growth inhibitory concentration) in the test on HEL [6] was 45 mg/L (≈ 145 µM). Besides, the minimum cytotoxic concentration (morphology alteration) with E6SM [16] is > 200 µg/mL.
